This note sets out measurements from ChEMBL document CHEMBL3259616, “New Ianthelliformisamine derivatives as antibiotic enhancers against resistant Gram-negative bacteria” (J Med Chem, 2014).

Values after ≈ are worked out from the molar mass of the structure shown. Active and inactive are the calls of the source. The rule behind the calls is not given here.

Test [1] deals with Pseudomonas aeruginosa. Nature of the test: Disruption of outermembrane in Pseudomonas aeruginosa PAO1 assessed as ATP efflux at 2 mM by bioluminescence method. The test is classed as functional. Put shortly: (§1)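 After 5 min an aliquot was vortexed, luciferin–luciferase added and luminescence read for 5 s. ATP quantified with an internal standard; maximal release set with 0.02% […].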

The test system of test [2] is Pseudomonas aeruginosa. Briefly: Disruption of outermembrane in Pseudomonas aeruginosa PAO1 assessed as ATP efflux at 2 to 200 uM by bioluminescence method in presence of 2 to 50 ug/ml doxycycline. The test is classed as functional, organism-based. Put shortly: as §1
Test [3] concerns Pseudomonas aeruginosa. Briefly: Disruption of outermembrane in Pseudomonas aeruginosa PAO1 assessed as rate of nitrocefin hydrolysis at 500 uM spectrophotometrically. The format is functional, organism-based. Put shortly: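 PAO1 grown in MH broth at 37 °C to OD600 0.5; then room temperature. Cells centrifuged and washed once in 20 mM potassium phosphate pH 7.2 with 1 mM MgCl2, then exposed to compound. Nitrocefin added to final 50 μg/mL as periplasmic β-lactamase substrate; hydrolysis followed as rising absorbance at 490 nm against untreated control.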

Test [4] concerns Klebsiella pneumoniae. Nature of the test: Antibacterial activity against Klebsiella pneumoniae KPC2 ST258 assessed as inhibition of visible growth after 18 hrs incubation by standard broth dilution method. The following applies: KPC2, 18 h. The format is functional. Put shortly:
(§2)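 Broth microdilution per CA-SFM: inoculum 10^5 CFU in 200 μL Mueller–Hinton broth with 2-fold serial dilutions of compound; MIC = lowest concentration with no visible growth after 18 h at 37 °C. Independently repeated at least three times. Strains kept at −80 °C in 15% glycerol and grown routinely in MH broth at 37 °C.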
Background: In broth dilution the organism is exposed to a series of concentrations in liquid medium.

The subject of test [5] is Staphylococcus aureus. Nature of the test: Antibacterial activity against Staphylococcus aureus DSM799 assessed as inhibition of visible growth after 18 hrs incubation by standard broth dilution method. The format is functional. The following applies: DSM799, 18 h. Put shortly: as §2
In test [6] the test system is Pseudomonas aeruginosa. Briefly: Disruption of outermembrane in Pseudomonas aeruginosa PAO1 assessed as ATP efflux at 2 to 200 uM by bioluminescence method. The format is functional, organism-based. Put shortly:
as §1

The subject of test [7] is Pseudomonas aeruginosa PAO1. Nature of the test: Inhibition of multidrug resistance efflux pump in Pseudomonas aeruginosa PAO1 assessed as dose required to restore 2 ug/ml chloramphenicol-induced inhibition of visible growth after 18 hrs by standard broth dilution method. Put shortly:
(§3)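 Broth microdilution in MH broth, inoculum 10^5 CFU in 200 μL, 2-fold serial dilutions of derivative with fixed antibiotic (2 μg/mL). Lowest derivative concentration giving complete inhibition of visible growth after 18 h at 37 °C recorded. Antibiotics dissolved in DMSO. Independently repeated at least three times.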

The test system of test [8] is Klebsiella pneumoniae. Briefly: Inhibition of multidrug resistance efflux pump in Klebsiella pneumoniae KPC2 ST258 assessed as dose required to restore 2 ug/ml doxycycline-induced inhibition of visible growth after 18 hrs by standard broth dilution method. Put shortly: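 Broth microdilution in Mueller-Hinton broth, CA-SFM recommendations. Inoculum 10^5 CFU in 200 μL containing 2-fold serial dilutions of derivative plus doxycycline at 2 μg/mL, 37 °C for 18 h. Antibiotics dissolved in DMSO, up to 5% v/v. Repeated independently at least three times.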

A short description of test [9]: Cytotoxicity against CHOK1 cells assessed as decrease in cell viability after 24 hrs by WST-1 assay. The format is cell-based. The following applies: Cricetulus griseus, CHO-K1, 24 h. Put shortly: (§4)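 CHO-K1 (McCoy's 5A) and human fibroblasts (DMEM), both with 10% bovine calf serum, 2 mM glutamine, penicillin/streptomycin, 37 °C, 5% CO2. Seeded, left overnight, then exposed to various compound concentrations in triplicate for 24 h at 37 °C. Washed three times in PBS, 30 min in PBS with 10% WST-1, A450. Viability as % of medium-only control; IC50 by nonlinear regression.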

The test system of test [10] is Klebsiella aerogenes. Nature of the test: Antibacterial activity against Enterobacter aerogenes EA289 assessed as inhibition of visible growth after 18 hrs incubation by standard broth dilution method. The test is classed as functional. To be noted: EA289, 18 h. Put shortly:
as §2

Test [11] has as its system Pseudomonas aeruginosa. Nature of the test: Antibacterial activity against Pseudomonas aeruginosa PAO1 assessed as inhibition of visible growth after 18 hrs incubation by standard broth dilution method. The format is functional. The following applies: PAO1, 18 h. Put shortly: as §2
Test [12] relates to Pseudomonas aeruginosa PAO1. Nature of the test: Inhibition of multidrug resistance efflux pump in Pseudomonas aeruginosa PAO1 assessed as dose required to restore 2 ug/ml cefepime-induced inhibition of visible growth after 18 hrs by standard broth dilution method. Put shortly:
as §3

The test system of test [13] is Pseudomonas aeruginosa PAO1. Briefly: Inhibition of multidrug resistance efflux pump in Pseudomonas aeruginosa PAO1 assessed as depolarization by spectrofluorometry. Put shortly:
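PAO1 grown 24 h at 37 °C in MH broth, washed twice in buffered 250 mM sucrose with 5 mM MgSO4. Loaded with 3 μM 3,3-diethylthiodicarbocyanine iodide for 1 h at 37 °C, then derivative added at various concentrations. Fluorescence read at 0–21 min intervals. Maximum taken as 3 μM dye alone in buffer.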

In test [14] the test system is Pseudomonas aeruginosa PAO1. Nature of the test: Inhibition of multidrug resistance efflux pump in Pseudomonas aeruginosa PAO1 assessed as dose required to restore 2 ug/ml doxycycline-induced inhibition of visible growth after 18 hrs by standard broth dilution method. Put shortly: as §3
Test [15] deals with Klebsiella aerogenes. Briefly: Inhibition of multidrug resistance efflux pump in Enterobacter aerogenes EA289 assessed as dose required to restore 2 ug/ml doxycycline-induced inhibition of visible growth after 18 hrs by standard broth dilution method. Put shortly: as §3
Test [16] in a line: Cytotoxicity against human fibroblasts assessed as decrease in cell viability after 24 hrs by WST-1 assay. The format is cell-based. The following applies: Fibroblast. Put shortly:
as §4

Usually MIC stands for the least concentration at which growth counts as inhibited. Usually IC50 stands for the concentration that gives 50% inhibition. Turning to `COc1c(Br)cc(/C=C/C(=O)NCCCN(CCCN)CCCN)cc1Br`, the Activity in test [1] was under 16%; in test [7] it was 100 µM; in [8], 3.12 µM; in test [12], 0.4 µM; in test [14] it was 3.12 µM; in test [15], 6.25 µM. In addition, the inhibition entry in test [2], in [3] and in test [6] was “inactive” throughout. Moreover, the MIC was over 200 µM in test [4], 50 µM (≈ 25.3 µg/mL) in test [5], over 200 µM in [10] and 100 µM (≈ 50.6 µg/mL) in test [11]. Moreover, the IC50 in test [9] was 846 µM; in test [16], 345 µM. Further, the inhibition result in [13] and in [14] was “Dose-dependent effect” each time.
